# Results: ChEMBL document CHEMBL2390822, “Bioactive terpenoids from the fruits of Aphanamixis grandifolia” (J Nat Prod, 2013)
# Active and inactive are the calls of the source. The rule behind the calls is not given here.
# How the values were obtained:
# [1] = tested on: P388; experiment: Cytotoxicity against mouse P388 cells; assay type: functional; conditions: read-out: ED50 (the source's name)
# [2] = tested on: Plutella xylostella; experiment: Insecticidal activity against Plutella xylostella infected in cabbage leaves assessed as mortality after 5 days by leaf-disc method; assay type: functional, organism-based
# [3] = tested on: Diabrotica balteata; experiment: Insecticidal activity against Diabrotica balteata infected in cabbage leaves assessed as mortality after 5 days by leaf-disc method; assay type: functional
# [4] = tested on: Sitobion avenae; experiment: Insecticidal activity against second-instar larva of Sitobion avenae infected in cabbage leaves assessed as mortality after 5 days by leaf-disc method; assay type: functional
# [5] = tested on: Caenorhabditis elegans; experiment: Insecticidal activity against fourth-instar larva of Caenorhabditis elegans assessed as mortality after 5 days; assay type: functional, organism-based
# [6] = tested on: SMMC-7721; experiment: Cytotoxicity against human SMMC7721 cells after 72 hrs by MTT assay; assay type: functional, cell-based
# In short: (§1)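 Human tumour cell panel (HL-60, Bel7402, HepG2, SMMC-7721) with doxorubicin as the positive control.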
# [7] = tested on: HepG2; experiment: Cytotoxicity against human HepG2 cells after 72 hrs by MTT assay; assay type: functional, cell-based; in short: as §1
Structure (SMILES),Activity [3],Activity [4],further results
CC(=O)O[C@@H]1C[C@H](O)[C@@]23CO[C@H](O)[C@]1(C)[C@@H]2C[C@@H](O)[C@]1(C)[C@@H]3C(=O)C[C@@]2(C)[C@H](c3ccoc3)C[C@H]3O[C@]312 [AMOORASTATIN],–,–,EC50 [1]: < 0.065 µg/mL
CC1(C)OC(=O)C=C[C@]2(C)[C@H]3[C@@H](O)[C@H](O)[C@@]4(C)[C@H](c5ccoc5)C[C@@H](O)[C@]45O[C@H](C[C@@H]12)[C@]35C,Active,Active,Activity [2]: Active; Activity [5]: Active
COC(=O)N(C(=O)N1CO[C@@]2(C(=O)OC)Cc3cc(Cl)ccc3C2=N1)c1ccc(OC(F)(F)F)cc1,–,Active,–
CC1(C)OC(=O)C=C[C@]2(C)[C@H]3[C@@H](O)[C@H](O)[C@]4(C)[C@@H](C(=O)C[C@H]4c4ccoc4)[C@]3(C)[C@H](O)C[C@@H]12,Active,Active,Activity [2]: Active; Activity [5]: Active
COc1cccc2c1C(=O)c1c(O)c3c(c(O)c1C2=O)C[C@@](O)(C(=O)CO)C[C@@H]3O[C@H]1C[C@H](N)[C@H](O)[C@H](C)O1,–,–,Activity [6]: Active; Activity [7]: Active
CC(=O)O[C@H]1CC(=O)OC(C)(C)[C@@H]2C[C@@H](OC(C)=O)[C@]3(C)[C@H]([C@@H](O)[C@H](O)[C@@]4(C)[C@H](c5ccoc5)C[C@H]5O[C@@]534)[C@@]12C,Active,–,–
CN1COCN(Cc2cnc(Cl)s2)/C1=N\[N+](=O)[O-],–,Active,–
CC(=O)O[C@H]1CC(=O)OC(C)(C)[C@@H]2C[C@@H](O)[C@]3(C)[C@H]([C@@H](O)[C@H](OC(=O)c4cccnc4)[C@@]4(C)[C@H](c5ccoc5)C[C@H]5O[C@@]534)[C@@]12C,Active,Active,–
CCC(C)C(=O)OC1OC[C@@]23[C@H]4C(=O)[C@H](O)[C@@]5(C)[C@H](c6ccoc6)C[C@H]6O[C@]65[C@]4(C)[C@H](O)C[C@H]2[C@]1(C)[C@H](OC(C)=O)[C@H](O)[C@@H]3OC(C)=O (some centres not stated) [APHANASTATIN],–,–,EC50 [1]: < 0.065 µg/mL
